# Results published in ChEMBL document CHEMBL1138713 (Bioorg Med Chem Lett, 2004).
# System: Trypanosoma cruzi
# Test: Ability to cause lysis of trypomastigote form of Trypanosoma cruzi was determined
# Type: functional, organism-based
# Method in brief: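 Bloodstream trypomastigotes (Y strain) harvested from mice inoculated intraperitoneally with 10⁵ parasites; assay in Dulbecco's modified Eagle medium; DMSO stocks, final solvent ≤0.5%.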
row,SMILES,IC50 [µM]
1,Cn1c([N+](=O)[O-])cnc1-c1nnc(N/N=C\c2ccc(O)c(O)c2)s1 [BRAZILIZONE A],5.3
2,Cn1c([N+](=O)[O-])cnc1-c1nnc(N/N=C/c2ccc(Cl)cc2)s1,38.4
3,COc1ccc(/C=N/Nc2nnc(-c3ncc([N+](=O)[O-])n3C)s2)cc1O,50.5
4,COc1ccc(/C=N/Nc2nnc(-c3ncc([N+](=O)[O-])n3C)s2)cc1,> 200
5,Cn1c([N+](=O)[O-])cnc1-c1nnc(N/N=C/c2ccc3c(c2)OCO3)s1,> 200
6,Cn1c([N+](=O)[O-])cnc1-c1nnc(N/N=C/c2ccc(Br)cc2)s1,17
7,Cn1c([N+](=O)[O-])cnc1-c1nnc(N/N=C/c2ccc([N+](=O)[O-])cc2)s1,22
8,Cn1c([N+](=O)[O-])cnc1-c1nnc(N/N=C/c2ccc(F)cc2)s1,> 200
9,Cn1c([N+](=O)[O-])cnc1-c1nnc(N/N=C/c2cc(C(C)(C)C)c(O)c(C(C)(C)C)c2)s1,33.2
10,Cn1c([N+](=O)[O-])cnc1-c1nnc(N/N=C/c2ccc(OC(F)(F)F)cc2)s1,> 200
11,COc1cccc(/C=N/Nc2nnc(-c3ncc([N+](=O)[O-])n3C)s2)c1O,> 200

# The remaining lines, values ahead:
row,IC50 [µM],SMILES
1,54.2,Cn1c([N+](=O)[O-])cnc1-c1nnc(N/N=C/c2ccccc2O)s1
2,11.6,Cn1c([N+](=O)[O-])cnc1-c1nnc(N/N=C/c2ccc(O)cc2)s1
3,63.4,Oc1ccc(/C=N/Nc2nnc(-c3ccccc3)s2)cc1O
4,> 200,O=[N+]([O-])c1ccc(/C=N/Nc2nnc(-c3ccccc3)s2)cc1
5,> 200,C(=N\Nc1nnc(-c2ccccc2)s1)/c1ccccc1
6,> 200,COc1cc(/C=N/Nc2nnc(-c3ncc([N+](=O)[O-])n3C)s2)ccc1O
7,> 200,Oc1ccccc1/C=N/Nc1nnc(-c2ccccc2)s1
8,136,CC(C)(C)c1cc(/C=N/Nc2nnc(-c3ccccc3)s2)cc(C(C)(C)C)c1O
9,> 200,Oc1ccc(/C=N/Nc2nnc(-c3ccccc3)s2)cc1
10,> 200,Cn1c([N+](=O)[O-])cnc1-c1nnc(N/N=C/c2ccccc2)s1
